ChEMBL document CHEMBL1131498, “Design, synthesis, and evaluation of the multidrug resistance-reversing activity of D-glucose mimetics of hapalosin” (J Med Chem, 1998)
Converted amounts (≈) assume the structure as drawn.

How the values were obtained:
Settings in all cases: Homo sapiens
HL-60 [1] = assay: Effective concentration against HL-60/ADR cells using MRP-mediated MDR assay using 2 nM vincristine which results in 50% of the cells being killed in the presence of particular cytotoxic drug.; type: functional, cell-based
In short: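 Human promyelocytic leukemia HL-60/ADR cells (MRP-expressing, no P-gp) given varying compound concentrations plus 2 nM vincristine for 48 h. Survival by MTS tetrazolium metabolism (CellTiter AQueous); % killed as decrease vs control cultures. Triplicates, mean ± SD; approximate concentration (μg/mL) giving 50% kill.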

HL-60 [2] = assay: Inhibitory concentration against HL-60/ADR cells using MRP-mediated MDR assay using 2 nM vincristine which inhibits cell proliferation by 20% in the absence of particular cytotoxic drug; type: functional
In short: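 HL-60/ADR leukemia cells (MRP-expressing) exposed 48 h to varying compound concentrations alone, PBS replacing vincristine. Viability by MTS tetrazolium metabolism (CellTiter AQueous), % decrease vs controls. Triplicates, mean ± SD; approximate concentration (μg/mL) inhibiting proliferation by 20%.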

MCF7 [3] = assay: Effective concentration against MCF-7/ADR cells using P-gp-mediated MDR assay using 25 nM actinomycin D which results in 50% of the cells being killed in the presence of particular cytotoxic drug.; type: functional, cell-based
In short: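 MCF-7/ADR cells (from NCI, grown in RPMI 1640 + 10% FBS, 50 μg/mL gentamycin) seeded at ~15% confluency, 24 h recovery, then eight doses of compound with 25 nM actinomycin D for 48 h. Survival by sulforhodamine B staining; % killed as decrease in binding vs ethanol solvent controls. Triplicates, mean ± SD; approximate concentration (μg/mL) giving 50% kill read from curves.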

MCF7 [4] = assay: Inhibitory concentration against MCF-7/ADR cells using P-gp-mediated MDR assay using 25 nM actinomycin D which inhibit cells proliferation by 20% in the absence of particular cytotoxic drug; type: functional
In short: (§1)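 MCF-7/ADR cells (from NCI, RPMI 1640 + 10% FBS, 50 μg/mL gentamycin) seeded at ~15% confluency, 24 h attachment, then eight doses of compound alone (PBS in place of actinomycin D) for 48 h. Sulforhodamine B staining; % kill vs ethanol solvent controls. Triplicates, mean ± SD; approximate concentration (μg/mL) giving 20% growth inhibition.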

MCF7 [5] = assay: Inhibitory concentration against MCF-7/ADR cells using P-gp-mediated MDR assay using 25 nM actinomycin D which inhibits cell proliferation by 20% in the absence of particular cytotoxic drug; type: functional; in short: as §1

| Compound | EC50 (HL-60 [1]) [µg/mL] | IC20 (HL-60 [2]) [µg/mL] | EC50 (MCF7 [3]) [µg/mL] | IC20 (MCF7 [4]) [µg/mL] | IC20 (MCF7 [5]) [µg/mL] |
| --- | --- | --- | --- | --- | --- |
| CCCCCCCO[C@@H]1[C@@H](OCc2ccccc2)[C@@H](OCc2ccccc2)O[C@H](CO)[C@H]1OCc1ccc(OC)cc1 | 1.7 | 6 (≈ 10.4 µM) | 3 | 6 (≈ 10.4 µM) | – |
| CCCCCCCO[C@@H]1[C@@H](O)[C@@H](OCc2ccccc2)O[C@H](CC(C)C)[C@H]1OCc1ccc(OC)cc1 | 1.8 | > 20 | 4 | 12 (≈ 23.3 µM) | – |
| CCCCCCCO[C@@H]1[C@@H](OCc2ccccc2)[C@@H](OCc2ccccc2)O[C@H](C=C(C)C)[C@H]1OCc1ccc(OC)cc1 | > 20 | > 20 | > 20 | > 20 | – |
| CCCCCCCO[C@@H]1[C@@H](OCc2ccccc2)[C@@H](OCc2ccccc2)O[C@H](C=O)[C@H]1OCc1ccc(OC)cc1 | 1.5 | 1.8 (≈ 3.12 µM) | 4 | 5 (≈ 8.67 µM) | – |
| COc1ccc(CCN(C)CCCC(C#N)(c2ccc(OC)c(OC)c2)C(C)C)cc1OC (stereo unspecified) [VERAPAMIL] | 1.8 | > 20 | 1 | > 20 | – |
| CCCCCCCO[C@@H]1[C@@H](O)[C@@H](OCc2ccccc2)O[C@H](CC(C)C)[C@H]1O | 3.5 | > 20 | 6 | 12 (≈ 30.4 µM) | – |
| CCCCCCCO[C@@H]1[C@@H](O)[C@@H](OCc2ccccc2)O[C@H](CO)[C@H]1O | 10 | > 20 | > 20 | > 20 | – |
| CCCCCCCO[C@@H]1[C@@H](O)[C@@H](OCc2ccccc2)O[C@H](CC(C)C)[C@H]1OC | 10 | > 20 | 7 | 20 (≈ 49 µM) | – |
| CCCCCCCO[C@@H]1[C@@H](OCc2ccccc2)[C@@H](OCc2ccccc2)O[C@H](CC(C)C)[C@H]1OC | 18 | > 20 | > 20 | > 20 | – |
| CCCCCCCO[C@H]1[C@H](O)[C@@H](CC(C)C)O[C@H](OCc2ccccc2)[C@@H]1OCc1ccccc1 | 2.5 | > 20 | 6 | 10 (≈ 20.6 µM) | – |
| CCCCCCCO[C@@H]1[C@@H](O)[C@@H](OCc2ccccc2)O[C@@H]2CO[C@@H](c3ccc(OC)cc3)O[C@@H]12 | 2.5 | > 20 | 2.5 | 12 (≈ 24.7 µM) | – |
| CCCCCCCO[C@@H]1[C@@H](OCc2ccccc2)[C@@H](OCc2ccccc2)O[C@@H]2CO[C@@H](c3ccc(OC)cc3)O[C@@H]12 | 2.5 | > 20 | > 20 | > 20 | – |
| CCCCCCC[C@H]1OC(=O)C[C@@H](O)[C@H](Cc2ccccc2)N(C)C(=O)[C@H](C(C)C)OC(=O)[C@H]1C [HAPALOSIN] | 0.7 | 6 (≈ 12.3 µM) | 1 | – | 6 (≈ 12.3 µM) |
| CCCCCCCO[C@@H]1[C@@H](OCc2ccccc2)[C@@H](OCc2ccccc2)O[C@H](CC(C)C)[C@H]1OCc1ccc(OC)cc1 | > 20 | > 20 | > 20 | > 20 | – |
